Active and inactive are the calls of the source. The rule behind the calls is not given here.
How the values were obtained:
[1] = Effect on KEAP1 expression in human HCT-116 cells at 15 uM measured after 6 hrs by LC-MS/MS analysis relative to control; assay type: functional
Outline: (§1)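 HCT116 cells treated 6 h with DMSO, 15 μM or 30 μM compound, then pelleted. Peptides (1 μg) separated on a 25 cm C18 nano-column with a 136 min gradient and analysed by label-free LC-MS/MS on an Orbitrap Eclipse. Searched against the UniProt human database and quantified from normalized abundance. Two independent biological replicates per group; log2 fold change versus DMSO, p < 0.05.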

[2] = tested on: HCT-116; assay: Antiproliferative activity against human HCT-116 cells after 48 hrs by celltiter-glo luminescence assay; assay type: functional, cell-based; conditions: HCT-116, 48 h
[3] = Effect on BRCC3 expression in human HCT-116 cells at 30 uM measured after 6 hrs by LC-MS/MS analysis relative to control; assay type: functional; outline: as §1
[4] = Effect on KEAP1 expression in human HCT-116 cells at 30 uM measured after 6 hrs by LC-MS/MS analysis relative to control; assay type: functional; outline: as §1
[5] = tested on: HCT-116; assay: Antiproliferative activity against CB-5083-resistant human HCT-116 cells after 48 hrs by celltiter-glo luminescence assay; assay type: functional, cell-based
Outline: (§2)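 CellTiter-Glo viability in HCT116 lines carrying resistance mutations in p97 (CB-5083-resistant: D649A/T688A; NMS-873-resistant: A530T). Cells seeded at 750 or 3000/well within the linear range of a per-line standard curve, in DMEM with 5% FBS. Treated 24 h after seeding with eight three-fold dilutions for 48 h. IC50 from percent growth versus DMSO control; mean ± SEM of four replicate experiments.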

[6] = Effect on STIM1 expression in human HCT-116 cells at 30 uM measured after 6 hrs by LC-MS/MS analysis relative to control; assay type: functional; outline: as §1
[7] = Effect on AP2M1 expression in human HCT-116 cells at 15 uM measured after 6 hrs by LC-MS/MS analysis relative to control; assay type: functional; outline: as §1
[8] = Inhibition of yeast Cdc48 assessed as reduction in ATPase activity measured after 60 mins by biomol green reagent based assay; design: species or system Saccharomyces cerevisiae
Outline: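 Incubation ran 60 min at room temperature and was stopped with Biomol Green. Phosphate was read as absorbance at 635 nm. IC50 came from an eight-dose titration, six replicates.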

[9] = target: T1, Transitional endoplasmic reticulum ATPase (Homo sapiens, UniProt P55072); assay: Inhibition of His6-tagged p97 (unknown origin) expressed in Escherichia coli BL21 (DE3) assessed as reduction in ATPase activity measured after 60 mins in presence of cysteine by biomol green reagent based assay
Outline: (§3)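 His6-p97 expressed in E. coli BL21(DE3), purified by Ni-NTA and gel filtration (500–600 kDa fractions, ≥95% pure). Phosphate read by Biomol Green at 635 nm. Eight-dose titrations; IC50 from six replicates. Thiol tests added DTT or cysteine during preincubation.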
Target sequence in this assay (P55072 2-806 limits assumed): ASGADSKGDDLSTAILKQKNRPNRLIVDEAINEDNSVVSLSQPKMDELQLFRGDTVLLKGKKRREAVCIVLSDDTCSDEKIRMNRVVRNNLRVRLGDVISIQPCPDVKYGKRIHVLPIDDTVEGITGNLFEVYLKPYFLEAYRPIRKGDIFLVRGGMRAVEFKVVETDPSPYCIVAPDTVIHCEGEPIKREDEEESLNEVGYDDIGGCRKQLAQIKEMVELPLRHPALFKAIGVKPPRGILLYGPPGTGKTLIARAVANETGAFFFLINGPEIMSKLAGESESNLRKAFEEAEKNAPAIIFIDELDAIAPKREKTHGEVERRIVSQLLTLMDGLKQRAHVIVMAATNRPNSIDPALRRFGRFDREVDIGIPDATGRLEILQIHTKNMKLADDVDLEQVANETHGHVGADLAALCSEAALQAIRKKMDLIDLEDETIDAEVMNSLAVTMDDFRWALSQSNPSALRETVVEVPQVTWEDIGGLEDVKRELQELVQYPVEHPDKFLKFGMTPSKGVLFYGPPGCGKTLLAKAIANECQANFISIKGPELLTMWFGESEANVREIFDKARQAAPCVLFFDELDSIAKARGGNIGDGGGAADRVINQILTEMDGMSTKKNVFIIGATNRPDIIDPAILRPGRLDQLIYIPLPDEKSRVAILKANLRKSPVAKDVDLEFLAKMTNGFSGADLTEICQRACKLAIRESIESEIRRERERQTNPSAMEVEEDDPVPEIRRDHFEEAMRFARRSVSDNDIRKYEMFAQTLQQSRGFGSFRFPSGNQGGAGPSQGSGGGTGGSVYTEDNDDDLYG

[10] = Effect on PRKRIR expression in human HCT-116 cells at 30 uM measured after 6 hrs by LC-MS/MS analysis relative to control; assay type: functional; outline: as §1
[11] = Effect on SQSTM1 expression in human HCT-116 cells at 30 uM measured after 6 hrs by LC-MS/MS analysis relative to control; assay type: functional; outline: as §1
[12] = tested on: HCT-116; assay: Antiproliferative activity against NMS-873-resistant human HCT-116 cells after 48 hrs by celltiter-glo luminescence assay; assay type: functional, cell-based; outline: as §2
[13] = Effect on SQSTM1 expression in human HCT-116 cells at 15 uM measured after 6 hrs by LC-MS/MS analysis relative to control; assay type: functional; outline: as §1
[14] = Effect on KNTC1 expression in human HCT-116 cells at 15 uM measured after 6 hrs by LC-MS/MS analysis relative to control; assay type: functional; outline: as §1
[15] = target: T1, Transitional endoplasmic reticulum ATPase; assay: Inhibition of His6-tagged p97 (unknown origin) expressed in Escherichia coli BL21 (DE3) assessed as reduction in ATPase activity measured after 60 mins in presence of DTT by biomol green reagent based assay; outline: as §3
Target sequence in this assay (P55072 2-806 limits assumed): as above

[16] = Effect on LAMP1 expression in human HCT-116 cells at 15 uM measured after 6 hrs by LC-MS/MS analysis relative to control; assay type: functional; outline: as §1
[17] = Effect on AUP1 expression in human HCT-116 cells at 15 uM measured after 6 hrs by LC-MS/MS analysis relative to control; assay type: functional; outline: as §1
[18] = Effect on EPPK1 expression in human HCT-116 cells at 15 uM measured after 6 hrs by LC-MS/MS analysis relative to control; assay type: functional; outline: as §1
[19] = target: T1, Transitional endoplasmic reticulum ATPase; assay: Inhibition of p97 in human HeLa cells assessed as reduction in proteasomal turnover of p97-dependent reporter substrate UbG76V-GFP incubated for 120 mins by GFP fluorescence imaging
Target sequence in this assay (P55072 whole entry): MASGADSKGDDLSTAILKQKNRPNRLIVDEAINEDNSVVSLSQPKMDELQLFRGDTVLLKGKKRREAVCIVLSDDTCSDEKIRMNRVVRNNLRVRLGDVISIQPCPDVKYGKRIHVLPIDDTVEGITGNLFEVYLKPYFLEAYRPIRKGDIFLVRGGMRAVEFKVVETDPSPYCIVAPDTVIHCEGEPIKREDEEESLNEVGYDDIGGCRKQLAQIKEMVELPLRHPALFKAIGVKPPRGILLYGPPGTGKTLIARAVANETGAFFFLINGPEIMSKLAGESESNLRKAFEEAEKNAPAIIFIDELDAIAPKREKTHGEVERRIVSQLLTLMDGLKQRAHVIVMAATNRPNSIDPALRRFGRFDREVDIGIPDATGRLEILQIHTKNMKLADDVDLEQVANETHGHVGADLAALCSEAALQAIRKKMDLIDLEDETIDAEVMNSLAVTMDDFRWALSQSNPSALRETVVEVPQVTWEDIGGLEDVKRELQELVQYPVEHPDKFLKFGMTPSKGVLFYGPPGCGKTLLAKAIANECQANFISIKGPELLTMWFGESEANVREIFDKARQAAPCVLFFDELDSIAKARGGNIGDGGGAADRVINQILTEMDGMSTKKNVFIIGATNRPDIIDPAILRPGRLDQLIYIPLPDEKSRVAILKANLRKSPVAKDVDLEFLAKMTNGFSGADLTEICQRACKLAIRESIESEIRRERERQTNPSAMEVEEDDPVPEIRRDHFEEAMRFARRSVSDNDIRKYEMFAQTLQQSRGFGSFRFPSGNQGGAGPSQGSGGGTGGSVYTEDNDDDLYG

[20] = target: T1, Transitional endoplasmic reticulum ATPase; assay: Inhibition of His6-tagged p97 (unknown origin) expressed in Escherichia coli BL21 (DE3) assessed as reduction in ATPase activity measured after 60 mins by biomol green reagent based assay; outline: as §3
Target sequence in this assay (P55072 whole entry): as above

[21] = Effect on ZFAND1 expression in human HCT-116 cells at 30 uM measured after 6 hrs by LC-MS/MS analysis relative to control; assay type: functional; outline: as §1
[22] = Effect on CDK2AP1 expression in human HCT-116 cells at 30 uM measured after 6 hrs by LC-MS/MS analysis relative to control; assay type: functional; outline: as §1
[23] = Effect on BRIX1 expression in human HCT-116 cells at 30 uM measured after 6 hrs by LC-MS/MS analysis relative to control; assay type: functional; outline: as §1
[24] = Effect on LAMP1 expression in human HCT-116 cells at 30 uM measured after 6 hrs by LC-MS/MS analysis relative to control; assay type: functional; outline: as §1
[25] = Effect on CDK2AP1 expression in human HCT-116 cells at 15 uM measured after 6 hrs by LC-MS/MS analysis relative to control; assay type: functional; outline: as §1
[26] = Effect on PLEC expression in human HCT-116 cells at 15 uM measured after 6 hrs by LC-MS/MS analysis relative to control; assay type: functional; outline: as §1

With `C=CC(=O)Nc1ncnc2c1c(-c1ccccc1)nn2C(C)(C)C` as the compound, how does the log2FC [1] read?
The log2FC was -0.46.

And the IC50 [2]?
The IC50 was 2700 nM.

What about the log2FC [3] of the same compound?
Its log2FC is 0.83.

What about the log2FC [4] of the same compound?
Its log2FC is -1.03.

What about the Activity [5] of the same compound?
The Activity was “Active”.

What about the log2FC [6] of the same compound?
Its log2FC is 1.65.

What about the log2FC [7] of the same compound?
Its log2FC is -0.33.

What about the IC50 [8] of the same compound?
The IC50 was 376000 nM.

And the inhibition [9]?
Its inhibition is “Active”.

What about the log2FC [10] of the same compound?
The log2FC was 0.68.

What about the log2FC [11] of the same compound?
Its log2FC is 0.97.

And the Activity [12]?
Its Activity is “Active”.

What about the log2FC [13] of the same compound?
The log2FC was 0.42.

And the log2FC [14]?
The log2FC was -0.43.

And the inhibition [15]?
The inhibition was “Active”.

What about the log2FC [16] of the same compound?
The log2FC was -0.59.

What about the log2FC [17] of the same compound?
The log2FC was -0.39.

What about the log2FC [18] of the same compound?
The log2FC was 0.38.

What about the IC50 [19] of the same compound?
Its IC50 is 1600 nM.

And the IC50 [20]?
Its IC50 is 600 nM.

And the log2FC [21]?
Its log2FC is 0.42.

And the log2FC [22]?
Its log2FC is -0.47.

And the log2FC [23]?
Its log2FC is 0.7.

And the log2FC [24]?
The log2FC was -0.66.

And the log2FC [25]?
The log2FC was -0.48.

What about the log2FC [26] of the same compound?
Its log2FC is 0.33.
